Data as given in ChEMBL document CHEMBL1123247, “Nucleoside conjugates. 7. Synthesis and antitumor activity of 1-beta-D-arabinofuranosylcytosine conjugates of ether lipids” (J Med Chem, 1986).

What was measured:
P388 [1] = test: Antitumor activity was determined against the ip implanted P388 leukemia in mice by change in […] at 500 mg/kg (1 qd treatment schedule) dosage; assay type: functional, Mus musculus; conditions: route intraperitoneal
In short: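 P388 leukemia, 1×10^6 cells implanted ip on day 0 into DBA/2J mice, groups of 6 (wt 23-33 g). Dosing ip started 24 h post-inoculation, vehicle 0.9% NaCl containing 0.5% Tween-80. Animals were observed daily until death or 45 days. Outputs were weight change, median survival T/C from survivors per NCI protocols, and %ILS = (T/C − 1) × 100.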

P388 [2] = test: Antitumor activity was determined against the ip implanted P388 leukemia in mice by percent median survival rate (treated/control) at 60 mg/kg (1-5qd treatment schedule) dosage; >45.0/11.0; assay type: functional, Mus musculus; conditions: route intraperitoneal
L1210 [3] = test: Antitumor activity was determined against the ic implanted L1210 lymphoid leukemia in mice by change in body weight at 300 mg/kg (1 qd treatment schedule) dosage
L1210 [4] = test: Antitumor activity against the ic implanted L1210 lymphoid leukemia in mice (1,5,9qd treatment schedule) required to produce greatest increase in life span was determined; assay type: functional, Mus musculus
In short: (§1)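 DBA/2J mice, groups of 6 (26-32 g), got 1 × 10^5 L1210 cells ic on day 0. Dosing was ip starting 24 h later, as a sonicated solution or suspension in 0.9% NaCl with 0.5% Tween-80, over a wide dose range. Mice were followed daily until death. Median survival T/C was taken from survivors per NCI protocols, and ILS = (T/C − 1) × 100. Active range means doses giving ILS ≥25%; optimal dose means greatest ILS.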

L1210 [5] = test: Antitumor activity was determined against the ip implanted L1210 leukemia in mice by percent increase in life span at 40 mg/kg (treatment of 1-5qd schedule) dosage; assay type: functional, Mus musculus; conditions: route intraperitoneal
In short: (§2)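 DBA/2J mice in groups of 6 (wt 23-28 g) were inoculated ip with 1×10^6 L1210 cells on day 0. Dosing was ip from 24 h, in 0.9% NaCl with 0.5% Tween-80 (conjugates sonicated), across a range of doses. Mice were observed daily until death or 45 days. Median T/C was computed from survivors per NCI protocols, and ILS = (T/C − 1)×100.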

L1210 [6] = test: Antitumor activity was determined against the ip implanted L1210 leukemia in mice by range in survival days at 400 mg/kg (treatment of 1qd schedule) dosage; Range is 20-33; assay type: functional, Mus musculus; conditions: route intraperitoneal
In short: (§3)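 DBA/2J mice, 23-28 g, in groups of 6, were inoculated ip with 1×10^6 L1210 cells on day 0. Dosing was ip starting 24 h later on the stated daily schedules. Conjugates were given as sonicated solutions and reference prodrugs as suspensions in 0.9% NaCl with 0.5% Tween-80. Mice were observed daily until death or 45 days. Median survival T/C was calculated from survivors per NCI protocols.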

L1210 [7] = test: Antitumor activity was determined against the ic implanted L1210 lymphoid leukemia in mice by median survival time at 100 mg/kg (treatment of 1-5qd schedule) dosage; 22.0/7.0
P388 [8] = test: Antitumor activity was determined against the ip implanted P388 leukemia in mice by 45-day survivors in mice at 300 mg/kg (treatment of 1qd schedule) dosage; conditions: route intraperitoneal
P388 [9] = test: Antitumor activity against ip implanted P388 leukemia in mice expressed as active dose range (1 qd treatment schedule) required to produce increase in life span by >25% was determined; Range is 300-500; assay type: functional, Mus musculus
In short: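 P388 leukemia: 1 × 10^6 cells were given ip on day 0 to DBA/2J mice, groups of 6 (23-33 g). Treatment was ip from 24 h after inoculation, vehicle 0.9% NaCl with 0.5% Tween-80. Mice were observed daily until death or 45 days. Median survival T/C was calculated from survivors per NCI protocols, and ILS = (T/C − 1) × 100. Active range means doses giving ILS ≥25%; optimal dose means greatest ILS.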

P388 [10] = test: Antitumor activity was determined against the ip implanted P388 leukemia in mice by percent median survival rate (treated/control) at 67 mg/kg (treatment of 1,5,9qd schedule) dosage; 25.5/11.0; assay type: functional, Mus musculus; conditions: route intraperitoneal
L1210 [11] = test: Antitumor activity was determined against the ip implanted L1210 leukemia in mice by percent median survival rate (treated/control) at 400 mg/kg (treatment of 1qd schedule) dosage; 25.0/7.0; assay type: functional, Mus musculus; conditions: route intraperitoneal; in short: as §3
L1210 [12] = test: Antitumor activity was determined against the ip implanted L1210 leukemia in mice by change in […] at 100 mg/kg (treatment of 1-5qd schedule) dosage; assay type: functional, Mus musculus; conditions: route intraperitoneal
In short: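 DBA/2J mice, 6 per group (wt 23-28 g), inoculated ip with 1×10^6 L1210 cells on day 0. Treatment was given ip in 0.9% NaCl with 0.5% Tween-80, starting 24 h later. Weight change was taken on day 8. Mice were observed daily until death or 45 days. Median survival T/C and %ILS = (T/C − 1) × 100 came from survivors per NCI protocols, and 45-day survivors were counted.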

P388 [13] = test: Antitumor activity was determined against the ip implanted P388 leukemia in mice by 45-day survivors in mice at 67 mg/kg (treatment of 1,5,9qd schedule) dosage; assay type: functional, Mus musculus; conditions: route intraperitoneal
In short: (§4)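 DBA/2J mice, 23-33 g, in groups of 6, were inoculated ip with 1×10^6 P388 cells on day 0. Dosing was ip from 24 h on the stated schedules, in 0.9% NaCl with 0.5% Tween-80 (sonicated solution or suspension). Survival was followed daily until death or 45 days. Median T/C was calculated from survivors per NCI protocols, with ILS = (T/C − 1) × 100.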

L1210 [14] = test: Antitumor activity was determined against the ip implanted L1210 leukemia in mice by range in survival days at 400 mg/kg (treatment of 1qd schedule) dosage; Range is 9-11; assay type: functional, Mus musculus; conditions: route intraperitoneal; in short: as §3
Glioblastoma cell line = test: Compound was tested for the inhibition of glioblastoma; assay type: functional, cell-based; conditions: Homo sapiens
In short: (§5)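 Human leukemia and solid tumor cells in culture were exposed to compound for 48 h. Viability was scored by trypan blue dye exclusion. IC50 (50% inhibition) was estimated from response curves of three separate experiments.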

P388 [15] = test: Antitumor activity was determined against the ip implanted P388 leukemia in mice by 45-day survivors in mice at 200 mg/kg (treatment of 1-5qd schedule) dosage; assay type: functional, Mus musculus; conditions: route intraperitoneal; in short: as §4
L1210 [16] = test: Antitumor activity was determined against the ic implanted L1210 lymphoid leukemia in mice by percent increase in life span at 100 mg/kg (treatment of 1-9qd schedule) dosage; assay type: functional, Mus musculus; in short: as §1
CML/BC = test: Compound was tested for the inhibition of CML/BC(chronic myeloid leukemia, blast crisis); assay type: functional, cell-based; conditions: Homo sapiens; in short: as §5
[17] = tested on: Non-small cell lung cancer cell line; test: Compound was tested for the inhibition of non- small cell lung cancer; assay type: functional, cell-based; conditions: Homo sapiens; in short: as §5
P388 [18] = test: Antitumor activity was determined against the ip implanted P388 leukemia in mice by percent median survival rate (treated/control) at 500 mg/kg (treatment of 1qd schedule) dosage; 15.0/11.0; assay type: functional, Mus musculus; conditions: route intraperitoneal
L1210 [19] = test: Antitumor activity was determined against the ip implanted L1210 leukemia in mice by 45-day survivors in mice at 200 mg/kg (treatment of 1-5qd schedule) dosage; assay type: functional, Mus musculus; conditions: route intraperitoneal; in short: as §2

Compound: CCCCCCCCCCCCCCCC(=O)OC[C@H](COP(=O)(O)OP(=O)(O)OC[C@H]1O[C@@H](n2ccc(N)nc2=O)[C@@H](O)[C@@H]1O)OC(=O)CCCCCCCCCCCCCCC
- Weight change (P388 [1]): -0.07 g mouse-1
- T/C (P388 [2]): >45%
- Weight change (L1210 [3]): -0.88 g mouse-1
- Optimal dose (L1210 [4]): 133 mg
- ILS (L1210 [5]): 275

Compound: CCCCCCCCCCCCCCCCOCC(COP(=O)(O)OP(=O)(O)OC[C@H]1O[C@@H](n2ccc(N)nc2=O)[C@@H](O)[C@@H]1O)OC(=O)CCCCCCCCCCCCCCC (mixture of isomers)
- Range (L1210 [6]): 20
- median survival time (L1210 [7]): 22 days
- Survivors (P388 [8]): 6
- Active dose range (P388 [9]): 300 mg/kg/day

Compound: CCCCCCCCCCCCCCCCCCOCC(COP(=O)(O)OP(=O)(O)OC[C@H]1O[C@@H](n2ccc(N)nc2=O)[C@@H](O)[C@@H]1O)OC(=O)CCCCCCCCCCCCCCC (mixture of isomers)
- T/C (P388 [10]): 25.5%
- T/C (L1210 [11]): 25%
- Weight change (L1210 [12]): -0.95 g mouse-1
- Survivors (P388 [13]): 0

Compound: Nc1ccn([C@@H]2O[C@H](CO)[C@@H](O)[C@@H]2O)c(=O)n1 [CYTARABINE]
- Range (L1210 [14]): 9
- IC50 (Glioblastoma cell line): > 100 µM
- Survivors (P388 [15]): 0
- ILS (L1210 [16]): 100
- IC50 (CML/BC): 0.21 µM
- IC50 [17]: 34 µM
- T/C (P388 [18]): 15%
- Survivors (L1210 [19]): 0
